Experimental data collected from several papers.
Effect on: cell growth or viability

SMILES | cell line | assay | setting | measurement | result
COc1ccc(NC(=O)Nc2cccc(-c3cn(Cc4ccccc4C)nn3)c2)cc1 | Huh-7 | CCK-8 | 50 µM, 72 h | viability | 10.5%
O=C(Nc1ccc(Cl)cc1)Nc1ccc(-c2cn(Cc3cccc(Cl)c3)nn2)cc1 | Huh-7 | CCK-8 | 50 µM, 72 h | viability | 70.4%
COc1ccc(NC(=O)NCc2cn(Cc3ccccc3C)nn2)cc1 | Huh-7 | CCK-8 | 50 µM, 48 h | viability | 84.2%
O=c1[nH]cc(F)c(=O)[nH]1 | LX-2 | MTS | 50 µM, 72 h | inhibition | 81.4%
O=C(Nc1cccc(-c2cn(Cc3ccc(Br)cc3)nn2)c1)Nc1ccccc1Br | Huh-7 | CCK-8 | 50 µM, 48 h | viability | 61.2%
COc1ccc(NC(=O)NCc2cn(Cc3ccc(Cl)cc3)nn2)cc1 | Huh-7 | CCK-8 | 72 h | IC50 | > 50 µM
O=C(Nc1ccc(-c2ccccc2)cc1)c1cnn(-c2ccc([N+](=O)[O-])cc2)c1C(F)(F)F | LX-2 | MTS | 50 µM, 72 h | inhibition | 12.4%
COc1ccc(NC(=O)Nc2ccc(-c3cn(Cc4ccc(C)cc4)nn3)cc2)cc1 | Huh-7 | CCK-8 | 50 µM, 72 h | viability | 64.7%
C=C(NC(=O)C(=C)NC(=O)c1csc(C2=N[C@@H]3c4csc(n4)[C@H]4NC(=O)c5csc(n5)[C@H]([C@](C)(O)[C@@H](C)O)NC(=O)[C@H]5CSC(=N5)/C(=C/C)NC(=O)[C@H]([C@@H](C)O)NC(=O)c5csc(n5)[C@]3(CC2)NC(=O)[C@H](C)NC(=O)C(=C)NC(=O)[C@H](C)NC(=O)[C@H]([C@@H](C)CC)N[C@@H]2C=Cc3c([C@H](C)O)cc(nc3[C@H]2O)C(=O)O[C@@H]4C)n1)C(N)=O | NCI-H2009 | – | – | EC50 | 1500 nM
O=C(Nc1ccc(Cl)cc1)Nc1ccc(-c2cn(Cc3ccc(Cl)cc3)nn2)cc1 | Huh-7 | CCK-8 | 50 µM, 72 h | viability | 72.8%
O=[N+]([O-])c1cc(I)c(O)c(C=NNc2ccc(Br)cc2)c1 | HEK-293T | MTT | 24 h | IC50 | 11.4 µM
CC(C)C[C@H](NC(=O)[C@H](Cc1ccccc1)NC(=O)c1cnccn1)B(O)O | HepG2 | ATP luminescence | 48 h | EC50 | 0.007 nM
O=C(Nc1ccc(-c2cn(Cc3ccc(Br)cc3)nn2)cc1)Nc1ccccc1Br | Huh-7 | CCK-8 | 50 µM, 48 h | viability | 70.8%
O=[N+]([O-])c1cc(Br)c(O)c(C=NNc2ccc(Cl)cc2)c1 | HEK-293T | MTT | 24 h | IC50 | 17.2 µM
